Measurements from ChEMBL document CHEMBL4699498 (J Med Chem, 2020).
The source made the active and inactive calls. No cut-off for these calls is given here.

Legend:
[1] = Plasma concentration in ICR mouse at 25 mg/kg, ip at 24 hrs postinjection by LC-tandem mass spectrometry analysis; format: ADME, organism-based
Method in brief: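 Female ICR mice (20-23 g, 6-7 weeks old, n = 3) received a single 25 mg/kg intraperitoneal dose formulated in 5% DMSO/15% Solutol HS15/80% D5W. Plasma was sampled at 0.5, 1, 2, 4, 6, 8 and 24 h and protein-precipitated with methanol. Compound was quantified by LC-MS/MS against a standard curve.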

CWR22R = experiment: Antiproliferation activity against human 22Rv1 assessed as cell growth inhibition incubated for 7 days by CCK-8 assay; format: functional, cell-based; settings: time 7.0 day
Method in brief: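 Cells were sub-cultured at least twice and seeded for 24 h before dosing. Compounds came from 10 mM DMSO stocks, given as 10 points of 3-fold serial dilution starting at 10-20 μM. Incubation was about 7 days (Capan-1 13 days) at 37 °C, 5% CO2. Read-out was CCK-8 absorbance at 450 nm, as % growth versus DMSO wells (duplicate wells). IC50 was fitted by nonlinear regression; three independent experiments.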

[2] = target: T1, Protein cereblon/Poly [ADP-ribose] polymerase 1 (Homo sapiens, UniProt P09874+Q96SW2); experiment: Protac activity at CRBN/PARP1 in human MDA-MB-436 cells assessed as induction of PARP1 degradation incubated for 24 hrs by Western blot analysis; format: cell-based
Method in brief: (§1)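 Concentration-response over a wide range, 24 h exposure; PARP1 quantified by western blot and normalized to β-tubulin density; DC50 derived from two biologically independent experiments.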
Target sequence in this assay (P09874 whole entry): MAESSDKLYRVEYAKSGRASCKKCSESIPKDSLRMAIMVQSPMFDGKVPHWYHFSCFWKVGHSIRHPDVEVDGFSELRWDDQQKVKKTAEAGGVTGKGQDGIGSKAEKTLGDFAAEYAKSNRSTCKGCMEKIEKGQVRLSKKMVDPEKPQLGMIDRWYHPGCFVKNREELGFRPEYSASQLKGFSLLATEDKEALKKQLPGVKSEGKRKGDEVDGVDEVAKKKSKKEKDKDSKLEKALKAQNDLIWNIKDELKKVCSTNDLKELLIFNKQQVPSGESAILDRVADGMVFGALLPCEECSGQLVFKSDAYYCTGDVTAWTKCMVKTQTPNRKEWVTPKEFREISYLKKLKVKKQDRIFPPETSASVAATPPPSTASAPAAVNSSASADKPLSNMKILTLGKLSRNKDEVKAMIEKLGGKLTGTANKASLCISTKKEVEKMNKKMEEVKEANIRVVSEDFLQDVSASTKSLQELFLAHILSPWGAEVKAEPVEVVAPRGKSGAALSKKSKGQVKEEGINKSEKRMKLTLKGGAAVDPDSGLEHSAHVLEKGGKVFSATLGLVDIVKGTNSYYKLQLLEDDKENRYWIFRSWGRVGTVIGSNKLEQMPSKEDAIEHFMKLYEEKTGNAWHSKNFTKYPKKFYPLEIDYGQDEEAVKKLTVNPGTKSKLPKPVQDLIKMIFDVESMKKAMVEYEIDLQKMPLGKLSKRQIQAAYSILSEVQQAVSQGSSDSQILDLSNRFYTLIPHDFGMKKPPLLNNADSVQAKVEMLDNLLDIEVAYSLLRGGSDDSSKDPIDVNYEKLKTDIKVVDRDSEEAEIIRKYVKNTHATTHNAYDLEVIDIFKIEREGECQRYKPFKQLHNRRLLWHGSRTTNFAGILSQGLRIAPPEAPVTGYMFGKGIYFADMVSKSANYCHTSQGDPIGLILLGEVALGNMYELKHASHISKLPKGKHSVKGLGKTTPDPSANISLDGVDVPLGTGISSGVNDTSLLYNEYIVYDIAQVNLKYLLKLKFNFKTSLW
Target sequence in this assay (Q96SW2 whole entry): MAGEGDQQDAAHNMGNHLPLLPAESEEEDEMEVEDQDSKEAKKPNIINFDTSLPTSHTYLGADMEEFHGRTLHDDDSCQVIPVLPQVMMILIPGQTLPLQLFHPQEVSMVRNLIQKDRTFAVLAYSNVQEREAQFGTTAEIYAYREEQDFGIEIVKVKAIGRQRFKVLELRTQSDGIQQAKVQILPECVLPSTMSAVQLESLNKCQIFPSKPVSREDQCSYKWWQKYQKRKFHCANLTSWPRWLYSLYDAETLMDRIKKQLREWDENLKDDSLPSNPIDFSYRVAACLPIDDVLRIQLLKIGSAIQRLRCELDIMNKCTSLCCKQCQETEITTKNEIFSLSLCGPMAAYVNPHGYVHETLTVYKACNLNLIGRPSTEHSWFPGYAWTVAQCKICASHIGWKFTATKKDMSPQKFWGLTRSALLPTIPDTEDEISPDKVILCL

[3] = target: T1, Protein cereblon/Poly [ADP-ribose] polymerase 1; experiment: Protac activity at CRBN/PARP1 in human MDA-MB-436 cells assessed as induction of PARP1 degradation at 30 nM incubated for 24 hrs in presence of proteasome inhibitor MG132 by Western blot analysis
Target sequence in this assay (P09874 2-1014 limits assumed): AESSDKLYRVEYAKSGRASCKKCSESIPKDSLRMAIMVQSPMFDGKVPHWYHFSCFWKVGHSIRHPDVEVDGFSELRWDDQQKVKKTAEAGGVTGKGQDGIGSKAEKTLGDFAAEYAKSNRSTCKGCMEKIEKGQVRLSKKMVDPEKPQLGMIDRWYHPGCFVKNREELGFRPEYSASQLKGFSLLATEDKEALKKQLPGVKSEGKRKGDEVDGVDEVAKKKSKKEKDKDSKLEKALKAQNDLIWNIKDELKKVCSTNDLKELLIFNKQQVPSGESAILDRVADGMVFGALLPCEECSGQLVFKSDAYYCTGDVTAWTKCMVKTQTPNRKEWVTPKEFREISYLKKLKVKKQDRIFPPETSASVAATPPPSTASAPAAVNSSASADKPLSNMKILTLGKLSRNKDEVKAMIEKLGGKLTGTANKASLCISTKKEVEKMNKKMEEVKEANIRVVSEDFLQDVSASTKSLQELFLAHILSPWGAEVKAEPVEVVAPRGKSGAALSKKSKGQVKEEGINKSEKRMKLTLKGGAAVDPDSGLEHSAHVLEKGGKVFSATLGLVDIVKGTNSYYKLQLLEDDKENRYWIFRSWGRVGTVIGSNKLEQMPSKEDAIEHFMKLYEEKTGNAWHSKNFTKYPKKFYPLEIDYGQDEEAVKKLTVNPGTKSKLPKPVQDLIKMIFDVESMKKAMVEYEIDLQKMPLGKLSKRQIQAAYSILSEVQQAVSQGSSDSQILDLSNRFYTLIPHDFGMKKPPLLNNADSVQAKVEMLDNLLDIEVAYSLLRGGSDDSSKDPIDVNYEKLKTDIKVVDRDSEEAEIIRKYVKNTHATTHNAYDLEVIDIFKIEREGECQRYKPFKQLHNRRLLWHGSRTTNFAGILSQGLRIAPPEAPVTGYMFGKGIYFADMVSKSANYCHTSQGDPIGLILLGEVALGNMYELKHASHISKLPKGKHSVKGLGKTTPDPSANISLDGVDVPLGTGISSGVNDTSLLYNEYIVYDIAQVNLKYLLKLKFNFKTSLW
Target sequence in this assay (Q96SW2 whole entry partner): as the sequence (Q96SW2 whole entry) above

[4] = target: T1, Protein cereblon/Poly [ADP-ribose] polymerase 1; experiment: Protac activity at CRBN/PARP1 in human MDA-MB-436 cells assessed as induction of PARP1 degradation at 100 nM measured after 5 days by Western blot analysis; format: cell-based; settings: time 5.0 day
Method in brief: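 MDA-MB-436 cells kept at 100 nM for up to 5 days; PARP1 followed by western blot against β-tubulin.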
Target sequence in this assay (P09874 2-1014 limits assumed): as the sequence (P09874 2-1014 limits assumed) above
Target sequence in this assay (Q96SW2 whole entry partner): as the sequence (Q96SW2 whole entry) above

[5] = target: T1, Protein cereblon/Poly [ADP-ribose] polymerase 1; experiment: Protac activity at CRBN/PARP1 in human MDA-MB-468 cells assessed as induction of PARP1 degradation measured after 24 hrs by Western blot analysis; format: cell-based; method in brief: as §1
Target sequence in this assay (P09874 whole entry): as the sequence (P09874 whole entry) above
Target sequence in this assay (Q96SW2 whole entry): as the sequence (Q96SW2 whole entry) above

[6] = target: T1, Protein cereblon/Poly [ADP-ribose] polymerase 1; experiment: Protac activity at CRBN/PARP1 in human MDA-MB-436 cells assessed as induction of PARP1 degradation by measuring PARP1 level at 100 nM pretreated for 2 hrs followed by compound washout and measured after 24 hrs by Western blot analysis; format: cell-based
Method in brief: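 MDA-MB-436 cells pretreated 2 h at 100 nM, compound washed out, cells harvested at various times up to 24 h afterwards; PARP1 versus vehicle-treated cells by western blot, β-tubulin loading control.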
Target sequence in this assay (P09874 2-1014 limits assumed): as the sequence (P09874 2-1014 limits assumed) above
Target sequence in this assay (Q96SW2 whole entry partner): as the sequence (Q96SW2 whole entry) above

SW-620 = experiment: Potentiation of MMS induced cytotoxicity against human SW-620 cells preincubated for 1 hr followed by addition of MMS measured after 5 days by CCK-8 assay; format: functional, cell-based; settings: dose nM 3-300, time 1.0 hrs
Method in brief: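 SW620 cells (1000/well) were attached for 24 h, then preincubated 1 h with DMSO or a single compound concentration (3, 10, 100 or 300 nM). MMS was then added at 0-15 μg/mL (final concentration not stated). Incubation ran 5 days, followed by CCK-8 read at 450 nm. Growth was expressed as % of DMSO-only wells, mean of three wells.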

CAPAN-1 = experiment: Potentiation of cisplatin induced antitumor activity against CAPAN-1 cells xenografted in Balb/c mouse at 50 mg/kg, ip qd administered for 5 days measured on day 16; format: functional, organism-based; settings: time 16.0 day
Method in brief: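 Male BALB/c nude mice carried Capan-1 xenografts (5×10^6 cells s.c.), randomized at ~150 mm³ (6 per group). Treatment was 25 or 50 mg/kg intraperitoneally or 100 mg/kg by oral gavage, once daily on days 0-4. Cisplatin 6 mg/kg in saline was given intraperitoneally on day 2, 45 min after the partner drug. Tumor volume and body weight were measured 2-3 times weekly.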

O=C(CCCCCCCCCCC(=O)N1CCN(C(=O)c2cc(Cc3n[nH]c(=O)c4ccccc34)ccc2F)CC1)NCCNc1cccc2c1C(=O)N(C1CCC(=O)NC1=O)C2=O (centres undefined)
concentration at 24 h [1]: > 10 nM
Activity (CWR22R): Active
DC50 [2]: 1260 pM
Activity [3]: inactive
Activity [4]: Active
DC50 [5]: 263 pM
Activity [6]: Below limit of detection
Activity (SW-620): Dose-dependent effect
Activity (CAPAN-1): Active
